Screening data deposited in PubChem BioAssay by The Scripps Research Institute Molecular Screening Center.
A selection: hits, their analogues and other compounds. The true share with any hit is near 1.8%.
M4 PAM: human M4 muscarinic receptor positive allosteric modulators, primary screen, CHO-K1 cells, Fluo-8 calcium fluorescence. AID 624126, 2012. activation, % at 3 µM. 0.4% of 360,000 active. CHO-K1 hM4/Gqi5, ACh EC20; 0% = ACh EC20, 100% = maximal ACh;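 active means activation above its plate's cutoff, the mean activation of sample wells plus 3 SD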
Target sequence (P08173 whole entry, looked up): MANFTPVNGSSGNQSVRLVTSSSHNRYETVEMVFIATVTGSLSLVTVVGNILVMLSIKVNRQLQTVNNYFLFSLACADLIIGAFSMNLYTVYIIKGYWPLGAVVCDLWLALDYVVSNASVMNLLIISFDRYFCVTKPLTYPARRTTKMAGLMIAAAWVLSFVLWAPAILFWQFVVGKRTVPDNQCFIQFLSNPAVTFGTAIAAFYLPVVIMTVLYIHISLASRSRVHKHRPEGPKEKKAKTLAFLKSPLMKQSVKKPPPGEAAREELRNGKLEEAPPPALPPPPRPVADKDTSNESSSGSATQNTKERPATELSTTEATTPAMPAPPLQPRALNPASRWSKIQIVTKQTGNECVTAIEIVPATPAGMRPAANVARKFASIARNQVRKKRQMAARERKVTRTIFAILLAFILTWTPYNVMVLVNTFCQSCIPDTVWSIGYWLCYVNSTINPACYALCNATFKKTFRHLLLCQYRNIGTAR
M5 antag: human M5 muscarinic receptor antagonists, primary screen, CHO cells, Fluo-8 calcium fluorescence | CHO-hM5 cells, ACh EC80 | inhibition, % at 3 µM | AID 624040, 2012 | 0.59% of 360,000 active;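 active means inhibition above a per-plate cutoff, the mean of that plate's test compounds plus 3 SD, cut at about 27% in these data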;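 further: 0% = acetylcholine EC80 with DMSO and 100% = DMSO without agonist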
CHRM4 agonist: human M4 muscarinic receptor agonists, primary screen, CHO-K1 cells, Fluo-8 calcium fluorescence | Muscarinic acetylcholine receptor M4 (Homo sapiens), P08173 | CHO-K1 hM4/Gqi5; vehicle 0%, full acetylcholine response 100% | activation, % at 3 µM | 0.14% of 360,000 active | AID 624127, 2012;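 active means activation above the run mean over all test wells plus 3 SD, cut at about 32% in these data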;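 further: peak over basal fluorescence ratio per well then scaled between controls; 0% = DMSO wells and 100% = acetylcholine at EC100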
CHRM5 agonist: human M5 muscarinic receptor agonists, primary screen, CHO-K1 cells, Fluo-8 calcium fluorescence. Muscarinic acetylcholine receptor M5 (Homo sapiens), P08912. activation, % at 3 µM. 0.19% of 360,000 active. CHO-K1 hM5 cells; 0% DMSO wells, 100% maximal acetylcholine response;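 active means activation above the run's mean over test compounds plus 3 SD, cut at about 23% in these data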;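 further: signal is peak over basal fluorescence ratio across the kinetic read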
CHRM4 antagonist: human M4 muscarinic receptor antagonists, primary screen, CHO cells, Fluo-8 calcium fluorescence; Muscarinic acetylcholine receptor M4 (Homo sapiens), P08173; CHO-hM4 cells, ACh EC80; inhibition, % at 3 µM; 0.73% of 360,000 active;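 active means inhibition above its plate's cutoff, the mean inhibition of sample wells plus 3 SD, cut at about 27% in these data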;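 further: 0% = acetylcholine EC80 with DMSO and 100% = DMSO without agonist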
CHRM5 PAM: human M5 muscarinic receptor positive allosteric modulators, primary screen, CHO-K1 cells, Fluo-8 calcium fluorescence; 0.3% of 360,000 active; activation, % at 3 µM; CHO-K1 hM5, ACh EC20 PAM; 0% = ACh EC20, 100% = ACh EC100; Muscarinic acetylcholine receptor M5 (Homo sapiens), P08912;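 active means activation above the run cutoff, the mean activation of all test compounds plus 3 SD, cut at about 18% in these data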
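Test system: CHO-K1 hM5 cells / Doses: single-point, 3 µM nominal / Times: Post-acetylcholine fluorescence recording 140 s / Technique: Fluo-8 calcium fluorescence / Measure: Max/basal fluorescence ratio as % of EC20–EC100 ACh window / Benchmarks: low control EC20 acetylcholine (0%), high control EC100 acetylcholine (100%) / Replicates: one well per compound, no replicates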
* marks the source's active call; other numbers are inactive results.

SMILES | M4 PAM | M5 antag | CHRM4 agonist | CHRM5 agonist | CHRM4 antagonist | CHRM5 PAM
CCOc1ccccc1NC(=O)c1cccc(N2C(=O)CCC2=O)c1 | 0 | 0 | 1 | -4 | -5 | -5
CCOC(=O)CC1=Nc2ccccc2NC(=O)C1 | -4 | 5 | 3 | -7 | 27* | -1
COc1cc(OC)cc(C(=O)Nc2ccccc2C(=O)NCc2cccnc2)c1 | -11 | 28* | 14 | -3 | -1 | -8
CN(CC(=O)Nc1ccc(C#N)cc1)Cc1ccc(Cl)cc1Cl | -21 | 27* | 2 | -6 | 17 | -23
CCc1noc(C)c1C(=O)OCC(=O)NC(=O)c1ccccc1 | 6 | -11 | 0 | -4 | -7 | 3
CCN(Cc1ccccc1)C(=O)c1ccc(C(=O)N(CC)Cc2ccccc2)cc1 | -6 | 28* | 5 | -3 | 9 | -9
CCCCN(CCCC)c1cn[nH]c(=O)c1Cl | -13 | 11 | -1 | -13 | 43* | -26
Cc1cccc(C)c1NC(=O)CN(C)C(=O)[C@H](C)NC(=O)c1ccco1 | 24* | 8 | 1 | 0 | -8 | -3
CC(C)c1ccc(NC(=O)C2(C)Cc3c(-c4ccc(N(C)C)cc4)ccnc3O2)cc1 (stereo not given) | 0 | -4 | -1 | -1 | -5 | 0
CCN(CC)CCn1c(=S)[nH]c2cc3c(cc2c1=O)OCO3 | 7 | -3 | 0 | 1 | -8 | -4
COc1ccc(CN2CCNC(=O)C2CC(=O)N(C)C2CCCCC2)cc1OC (stereo not given) | 3 | -6 | 1 | 0 | -7 | 3
COC1=C(OC)C(=O)C(CCCCCCCCCCO)=C(C)C1=O | -17 | 40* | 10 | 4 | 98* | -19
CCN(CC)CCNC(=O)c1ccc(NC(=O)c2cccc(S(=O)(=O)N3c4ccccc4CC3C)c2)cc1 (stereo not given) | -16 | 98* | 1 | -8 | 97* | -15
COC(=O)c1cccc(NC(=O)Nc2ccc(Cl)cc2)c1 | -9 | 17 | 17 | 3 | 2 | -26
COCCNC(=O)c1cccc(OC2CCN(Cc3ccc(C(=O)OC)cc3)CC2)c1 | -15 | 25 | 0 | -24 | 60* | -30
Cc1scc(C(=O)NCc2ccco2)c1-c1ccccc1 | 42* | -7 | 0 | -3 | -6 | 4
Cc1cc(C)c(-c2csc(NC(=O)c3cc([N+](=O)[O-])ccc3N3CCOCC3)n2)c(C)c1 | -18 | 23 | -1 | -10 | 36* | -20
Cc1cc(C)cc(-n2c(=O)c3sccc3n(CC(=O)NCc3ccco3)c2=O)c1 | 28 | 6 | 0 | -1 | 23 | 22*
CCN(CC)C(=O)C1=C(C)N(Cc2ccc(OC)cc2)C(=O)C(CC(=O)NCC2CCCCC2)C1 (stereo not given) | 2 | 6 | -1 | -2 | -11 | -2
CCCNC(=O)N1c2ccccc2Sc2ccccc21 | -9 | 15 | 1 | -20 | 0 | -5
Cc1cccc(N(CC(=O)N2CCCC2)S(C)(=O)=O)c1 | -1 | -2 | 0 | 3 | 7 | 5
CCN(C(=O)CSc1nccc(=O)[nH]1)C1CCCCC1 | 3 | 13 | 0 | -1 | 17 | 6
O=C(Nc1ccc(S(=O)(=O)N2CCCC2)cc1)c1ccc(CN2CCc3ccccc3C2)cc1 | -15 | 18 | 14 | 2 | 32* | -13
O=[N+]([O-])c1ccccc1CN1CCN(S(=O)(=O)Cc2ccccc2)CC1 | 15 | 5 | 2 | -2 | 0 | 2
CCOc1ccc(N/C(C)=C/C(=O)c2ccc3c(c2)OCCO3)cc1 | 7 | 4 | 2 | 1 | 2 | 9
SMILES | M4 PAM | M5 antag | CHRM4 agonist | CHRM5 agonist | CHRM4 antagonist | CHRM5 PAM
Cc1cc(C)nc(/N=C(\N)Nc2ccc(-c3ccccc3)cc2)n1 | -29 | 14 | 68* | 28* | 29* | -18
Cc1cc2nc(-c3ccc(=O)[nH]c3)n(Cc3ccccc3)c2cc1C | -5 | -2 | 0 | -1 | 10 | 0
COc1ccc(N2C(=O)c3ccc(C(=O)Nc4ccccc4O)cc3C2=O)cc1 | 4 | 20 | 0 | 2 | -5 | -3
CC1(c2ccc(OC(F)F)cc2)NC(=O)N(CC(=O)c2ccc3c(c2)OCO3)C1=O (stereo not given) | -8 | 5 | 40* | 42* | -8 | -21
Cc1ccc(S(=O)(=O)N2C[C@H]3[C@H]4C(=O)N(c5ccccc5)C(=O)[C@H]4C[C@H](OC(=O)NC4CCCC4)[C@@]3(O)C2)cc1 | -7 | -13 | 0 | 2 | 4 | -3
CC(=O)OCC(=O)[C@@]1(O)CC[C@H]2[C@@H]3CCC4=CC(=O)C=C[C@]4(C)[C@@]3(Cl)[C@@H](Cl)C[C@@]21C | 3 | 9 | 0 | 43* | 3 | -18
CC(OC(=O)Cc1n[nH]c(=O)c2ccccc12)C(=O)Nc1ccc(Cl)cn1 (stereo not given) | 2 | -21 | 4 | 0 | -6 | 19*
CCCCOc1cccc(C2C(C(=O)c3cccs3)=C(O)C(=O)N2Cc2cccnc2)c1 (stereo not given) | -3 | 1 | 0 | -4 | -5 | -4
CN(C)C(CNC(=O)c1ccccc1OCc1ccc(Cl)cc1)c1ccco1 (stereo not given) | -2 | 3 | 1 | -5 | -5 | 2
COc1ccccc1N1CCN(CCC(=O)Nc2cccc(Cl)c2)CC1 | -3 | 1 | 10 | -1 | -7 | -6
COc1cccc(N2CC(C(=O)Nc3nnc(SCCC4OCCO4)s3)CC2=O)c1 (stereo not given) | -1 | 31* | 2 | -4 | -1 | -9
CCCCN(C(=O)C1CCCC1)c1c(N)n(CC(C)C)c(=O)[nH]c1=O | 27* | -10 | 1 | 4 | -20 | 6
CC(=O)c1cn(CCOc2ccccc2C)c2ccccc12 | -12 | 29* | 14 | 8 | 26 | -16
CCN(CC)S(=O)(=O)c1cccc(NC(=O)COC(=O)c2cccs2)c1 | -8 | 5 | -1 | 8 | -8 | -11
